Experimental data from ChEMBL document CHEMBL2046306, “Synthesis of 6-substituted 9-methoxy-11H-indeno[1,2-c]quinoline-11-one derivatives as potential anticancer agents” (Bioorg Med Chem, 2012).
Calls of active or inactive are those of the source. No cut-off for these calls is given here.

Key:
NCI-H460 [1] = experiment: Cell cycle arrest in human NCI-H460 cells assessed as accumulation at G1 phase at 1 uM after 24 hrs by propidium iodide staining-based flow cytometric analysis (reference value: 66.2 +/- 2.1%); assay type: functional
NCI-H460 [2] = experiment: Induction of apoptosis in human NCI-H460 cells assessed as PARP cleavage after 24 hrs by Western blot analysis; assay type: functional, cell-based
Summary of the method: (§1)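 Treated H460 cells washed in cold PBS and lysed 30 min on ice in Tris-HCl pH 7.5/NP-40 buffer with protease and phosphatase inhibitors. Lysate spun at 12,000g. Protein measured by Bradford; 20 µg resolved on 10% SDS-PAGE and transferred to PVDF. Blocked with 5% milk, then primary antibody 2 h and secondary 30 min. Detected by ECL for PARP, procaspase-3 and procaspase-8.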

DU-145 = experiment: Growth inhibition of human DU145 cells after 48 hrs by sulforhodamine B assay; assay type: functional; conditions: DU-145, 48 h
Summary of the method: (§2)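 NCI 60-line screen. Cells grown in RPMI 1640 with 5% FBS and 2 mM L-glutamine, seeded at 5000–40,000 cells/well, preincubated 24 h at 37 °C. Five 10-fold dilutions added, highest well concentration 10E-4 M. Incubated 48 h in 5% CO₂ at 100% humidity. Sulforhodamine B read-out by optical density; GI50 taken from dose-response curves versus control.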

A549 = experiment: Growth inhibition of human A549 cells after 48 hrs by sulforhodamine B assay; assay type: functional, cell-based; conditions: A549, 48 h; summary of the method: as §2
NCI-H460 [3] = experiment: Growth inhibition of human NCI-H460 cells after 48 hrs by sulforhodamine B assay; assay type: functional; conditions: NCI-H460, 48 h; summary of the method: as §2
NCI-H460 [4] = experiment: Cell cycle arrest in human NCI-H460 cells assessed as accumulation at G2/M phase at 10 uM after 24 hrs by propidium iodide staining-based flow cytometric analysis (reference value: 18.6 +/- 1.7%); assay type: functional
NCI-H460 [5] = experiment: Cell cycle arrest in human NCI-H460 cells assessed as accumulation at S phase at 5 uM after 24 hrs by propidium iodide staining-based flow cytometric analysis (reference value: 14.3 +/- 1.9%); assay type: functional
NCI-H460 [6] = experiment: Cell cycle arrest in human NCI-H460 cells assessed as accumulation at G2/M phase at 1 uM after 24 hrs by propidium iodide staining-based flow cytometric analysis (reference value: 18.6 +/- 1.7%); assay type: functional
SR = experiment: Growth inhibition of human SR cells after 48 hrs by sulforhodamine B assay; assay type: functional
Summary of the method: (§3)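 NCI 60-line screen. Cells grown in RPMI 1640 with 5% FBS and 2 mM L-glutamine, seeded at 5000-40,000 cells/well and preincubated 24 h at 37 °C. Compounds added at five 10-fold dilutions, highest well concentration 10E-4 M. Exposure 48 h in 5% CO2 at 100% humidity. Endpoint is sulforhodamine B with optical density read-out. GI50 is the concentration giving 50% growth inhibition versus control.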

NCI-H460 [7] = experiment: Induction of apoptosis in human NCI-H460 cells assessed as induction of caspase 8 activity after 24 hrs by Western blot analysis; assay type: functional, cell-based; summary of the method: as §1
NCI-H460 [8] = experiment: Antiproliferative activity against human NCI-H460 cells assessed as growth at 100 uM after 48 hrs by alamar blue assay; assay type: functional; conditions: NCI-H460, 48 h, read-out: Activity
Summary of the method: (§4)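 Single-dose prescreen in a three-line NCI panel (NCI-H460, MCF7, SF-268). Cells were inoculated and preincubated on microtiter plates, then exposed to test agent at 100 μM for 48 h. Alamar blue end-point. Growth is expressed as percent of untreated control cells.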

NCI-H460 [9] = experiment: Cell cycle arrest in human NCI-H460 cells assessed as accumulation at S phase at 10 uM after 24 hrs by propidium iodide staining-based flow cytometric analysis (reference value: 14.3 +/- 1.9%); assay type: functional
Nucleic Acid [10] = experiment: Binding affinity to Escherichia coli pBR322 assessed as DNA unwinding at 1000 uM after 12 hrs by ethidium bromide staining-based agarose gel electrophoresis; assay type: nucleic-acid assay
Summary of the method: (§5)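 Negatively supercoiled pBR322 plasmid (400 ng) incubated with the test compound in TE buffer, pH 8.0, for 12 h at room temperature. Loading buffer contained sarkosyl, bromophenol blue and glycerol. Samples run on 1% agarose at 6 V/cm for 2.5 h in TAE, pH 8.5. Ethidium bromide stain, imaged under UV; unwinding read as reduced mobility of form I DNA.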

Nucleic Acid [11] = experiment: Binding affinity to Escherichia coli pBR322 assessed as DNA unwinding at 10 to 100 uM after 12 hrs by ethidium bromide staining-based agarose gel electrophoresis; assay type: nucleic-acid assay; summary of the method: as §5
NCI-H460 [12] = experiment: Induction of apoptosis in human NCI-H460 cells assessed as cell shrinkage at 10 uM after 24 hrs by light microscopic analysis relative to control; assay type: functional, cell-based
Summary of the method: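 H460 cells exposed to DMSO or compound (1.0-10.0 μM) for 24 h at 37 °C, then photographed under a light microscope for morphology.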

CCRF-CEM = experiment: Growth inhibition of human CCRF-CEM cells after 48 hrs by sulforhodamine B assay; assay type: functional; summary of the method: as §2
NCI-H460 [13] = experiment: Cell cycle arrest in human NCI-H460 cells assessed as accumulation at G1 phase at 5 uM after 24 hrs by propidium iodide staining-based flow cytometric analysis (reference value: 66.2 +/- 2.1%); assay type: functional
NCI-H460 [14] = experiment: Cell cycle arrest in human NCI-H460 cells assessed as accumulation at G2/M phase at 5 uM after 24 hrs by propidium iodide staining-based flow cytometric analysis (reference value: 18.6 +/- 1.7%); assay type: functional
NCI-H460 [15] = experiment: Induction of apoptosis in human NCI-H460 cells assessed as accumulation at sub-G1 phase at 5 uM after 24 hrs by propidium iodide staining-based flow cytometric analysis (reference value: 0.9 +/- 0.3%); assay type: functional
MCF7 = experiment: Antiproliferative activity against human MCF7 cells assessed as growth at 100 uM after 48 hrs by alamar blue assay; assay type: functional; conditions: MCF7, 48 h, read-out: Activity; summary of the method: as §4
U-251 = experiment: Growth inhibition of human U251 cells after 48 hrs by sulforhodamine B assay; assay type: functional; conditions: U-251, 48 h; summary of the method: as §3
NCI-H460 [16] = experiment: Cell cycle arrest in human NCI-H460 cells assessed as accumulation at G1 phase at 10 uM after 24 hrs by propidium iodide staining-based flow cytometric analysis (reference value: 66.2 +/- 2.1%); assay type: functional
NCI-H460 [17] = experiment: Induction of apoptosis in human NCI-H460 cells assessed as accumulation at sub-G1 phase at 10 uM after 24 hrs by propidium iodide staining-based flow cytometric analysis (reference value: 0.9 +/- 0.3%); assay type: functional
HCT-116 = experiment: Growth inhibition of human HCT116 cells after 48 hrs by sulforhodamine B assay; assay type: functional; conditions: HCT-116, 48 h; summary of the method: as §2
NCI-H460 [18] = experiment: Cell cycle arrest in human NCI-H460 cells assessed as accumulation at S phase at 1 uM after 24 hrs by propidium iodide staining-based flow cytometric analysis (reference value: 14.3 +/- 1.9%); assay type: functional
SF-268 = experiment: Antiproliferative activity against human SF268 cells assessed as growth at 100 uM after 48 hrs by alamar blue assay; assay type: functional; conditions: SF-268, 48 h, read-out: Activity; summary of the method: as §4
IGROV-1 = experiment: Growth inhibition of human IGROV1 cells after 48 hrs by sulforhodamine B assay; assay type: functional; conditions: IGROV-1, 48 h; summary of the method: as §2
[19] = Growth inhibition of human Hs 578T cells after 48 hrs by sulforhodamine B assay; assay type: functional; summary of the method: as §2
NCI-H460 [20] = experiment: Induction of apoptosis in human NCI-H460 cells assessed as induction of caspase 3 activity after 24 hrs by Western blot analysis; assay type: functional, cell-based; summary of the method: as §1
NCI-H460 [21] = experiment: Induction of apoptosis in human NCI-H460 cells assessed as accumulation at sub-G1 phase at 1 uM after 24 hrs by propidium iodide staining-based flow cytometric analysis (reference value: 0.9 +/- 0.3%); assay type: functional
SK-MEL-5 = experiment: Growth inhibition of human SK-MEL-5 cells after 48 hrs by sulforhodamine B assay; assay type: functional; conditions: SK-MEL-5, 48 h; summary of the method: as §3

## COc1ccc2c(c1)C(=O)c1c-2c(NCCCN(C)C)nc2ccccc12
NCI-H460 [1]
  Activity: 58.1%
NCI-H460 [2]
  Activity: Dose-dependent effect
DU-145
  GI50: 6610 nM
A549
  GI50: 1860 nM
NCI-H460 [3]
  GI50: 1330 nM
NCI-H460 [4]
  Activity: 21.5%
NCI-H460 [5]
  Activity: 9.1%
NCI-H460 [6]
  Activity: 28.1%
SR
  GI50: 1100 nM
NCI-H460 [7]
  Activity: Dose-dependent effect
NCI-H460 [8]
  growth at 100 µM: 0%
NCI-H460 [9]
  Activity: 11.8%
Nucleic Acid [10]
  Activity: inactive
Nucleic Acid [11]
  Activity: Active
NCI-H460 [12]
  Activity: Active
CCRF-CEM
  GI50: 3390 nM
NCI-H460 [13]
  Activity: 49.2%
NCI-H460 [14]
  Activity: 33.5%
NCI-H460 [15]
  Activity: 8.2%
MCF7
  growth at 100 µM: 0%
U-251
  GI50: 1100 nM
NCI-H460 [16]
  Activity: 41.4%
NCI-H460 [17]
  Activity: 25.3%
HCT-116
  GI50: 1260 nM
NCI-H460 [18]
  Activity: 10.1%
SF-268
  growth at 100 µM: 0%
IGROV-1
  GI50: 6920 nM
[19]
  GI50: 3720 nM
NCI-H460 [20]
  Activity: Dose-dependent effect
NCI-H460 [21]
  Activity: 3.7%
SK-MEL-5
  GI50: 3890 nM
